Published values collected from several papers.
Protocols differ between the studies behind these lines.

| Structure (SMILES) | test | system | setting | quantity | value |
| --- | --- | --- | --- | --- | --- |
| CCN1CCN(C(=O)c2ccc(-n3nc(-c4cccnc4)c4c3-c3sc(NC(C)=O)nc3CC4)cc2)CC1 | – | – | – | logP | 3.16 |
| O=c1ccc2ccc(O)cc2o1 | metabolic stability | dog, liver microsomes | – | scaled CLint | 1720 mL/min/kg |
| CCOc1ccc2ccc(=O)oc2c1 | metabolic stability | male beagle dog, hepatocytes | 1 µM | hepatocyte CLint | > 46.2 µL/min/10⁶ cells |
| CCOC(=O)c1cc(Cl)cc(NC(=O)c2sc(Cl)cc2S(=O)(=O)N(C)c2ccc(OCC)c(OC)c2)c1 | – | male C57BL/6 mouse, brain | intraperitoneal, 10 mg/kg, 1 h | concentration | 6.45 ng/g |
| Cc1cc2sc(N)nc2c2cccnc12 | – | female BALB/c mouse, plasma | intraperitoneal, 30 mg/kg, 24 h, single dose | concentration | 32.7 ng/mL |
| CN(C)CC#Cc1ccc2[nH]c3c(c2c1)-c1nc(N)ncc1CCC3 | – | male CD-1 mouse, plasma | intraperitoneal, 30 mg/kg, 1 h, single dose | concentration | 697 ng/mL |
| CCOC(=O)CN(C(=O)c1ccn2ncc(-c3ccc(C(=O)NC)cc3)c2c1)c1ccc(Cl)cc1 | – | female C57BL/6 mouse, plasma | oral, 10 mg/kg, 4 h | concentration | 150 nM |
| CCN1CCN(Cc2ccc(NC(=O)c3ccc(C)c(NC(=O)c4cncc(-c5cccs5)c4)c3)cc2C(F)(F)F)CC1 | – | mouse, plasma | intraperitoneal, 20 mg/kg, single dose | half-life | 2.52 h |
| O=C1NC(=O)/C(=C/c2ccc3ncnc(N4CCCCC4)c3n2)S1 | – | – | – | logP | 2.33 |
| CNC(=O)c1ccc(-c2cnn3ccc(C(=O)N(C[C@H]4CCC(=O)O4)c4ccc(OC(F)(F)F)cc4)cc23)cc1 | – | female C57BL/6 mouse, plasma | oral, 10 mg/kg, 1 h | concentration | 31.4 nM |
| O=C1NC(=O)/C(=C/c2ccc3ncnc(N4CCC(F)(F)CC4)c3n2)S1 | – | – | – | logP | 2.51 |
| CN(C(=O)c1ccn2ncc(-c3ccc(C(N)=O)cc3)c2c1)c1ccc(C#N)cn1 | – | female C57BL/6 mouse, plasma | oral, 10 mg/kg, 4 h | concentration | 519 nM |
| COc1cc(N2CCC(N3CCN(C)CC3)CC2)ccc1Nc1ncc(Cl)c(Nc2ccccc2P(C)(C)=O)n1 | – | – | – | logP | 2.69 |
